# Screening data (PubChem)
# An excerpt weighted towards active compounds, which were near 2.2% of everything screened.
# TRAIL sens C8: viability loss with TRAIL in NB7+C8 cells, primary screen, TRAIL sensitizer project, cell-based, ATPlite luminescence; 360,000 tested, 1% active; AID 624354, 2012; inhibition (viability loss, TRAIL sensitization), % at 10 µM;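 active = compounds causing at least 50% loss of cell viability in the single-dose screen, relative to plate controls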
# APP 5'UTR act: activators of APP 5'UTR luciferase reporter, primary screen, SH-SY5Y cells | AID 1276, 2008 | activation, % at 2 µM | SH-SY5Y APP 5'UTR luciferase reporter, luminescence; zero percent = DMSO vehicle wells | 190,000 tested, 1% active;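 active = activation above a set limit, based on mean plus 3 SD of controls, cut at about 140% in these data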
# NF-kB expr up: activators of NF-kB expression in neurons, primary screen, cell-based, HTS; human neuronal cells, NF-kB reporter expression; hits give high values; fold change at 12.5 µM; 190,000 tested, 1.6% active; in the data active = fold change above about 3.3
# FLuc act counter: FLuc activators, initial screening, artefact control for FLuc-dependent activation tests, biochemical, ATPlite luminescence; ATPlite luciferase biochemical, 10 min; 0 = ATP-free wells, 1 = DMSO control; activation factor at 10 µM; 200,000 tested, under 10 active;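 active = luciferase activation factor, scaled between plate controls, of at least 2 with compound at 10 µM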
# Target sequence (P08659 whole entry, looked up): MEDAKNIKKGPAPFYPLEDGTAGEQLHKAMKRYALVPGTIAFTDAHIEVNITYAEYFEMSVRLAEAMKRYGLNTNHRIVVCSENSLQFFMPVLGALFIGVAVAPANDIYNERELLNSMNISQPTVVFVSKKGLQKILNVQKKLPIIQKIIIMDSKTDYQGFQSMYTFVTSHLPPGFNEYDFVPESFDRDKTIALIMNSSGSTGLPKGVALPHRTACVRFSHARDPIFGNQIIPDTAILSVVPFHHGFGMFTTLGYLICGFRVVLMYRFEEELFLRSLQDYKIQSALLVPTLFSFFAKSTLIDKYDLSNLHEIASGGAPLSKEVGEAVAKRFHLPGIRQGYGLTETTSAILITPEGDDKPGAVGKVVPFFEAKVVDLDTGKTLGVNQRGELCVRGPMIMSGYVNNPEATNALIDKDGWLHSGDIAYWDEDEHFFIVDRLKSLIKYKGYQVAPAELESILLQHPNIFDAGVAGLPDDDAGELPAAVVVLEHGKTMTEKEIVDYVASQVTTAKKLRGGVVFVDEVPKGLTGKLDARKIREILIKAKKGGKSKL
#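 System: cell-free luciferase reagent; medium: PBS as buffer for the ATP substrate; doses: test compounds dosed from 2 mM stocks in 100% DMSO; incubation: 10 min, room temperature; measured by: luminescence from luciferase reaction; read-out: luciferase activation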
# PPC-1+TRAIL kill: compounds killing PPC-1 cancer cells with TRAIL present, primary screen, TRAIL potentiator project, ATPLite luminescence, uHTS | cell killing (% activity), % at 4 µM or 5 µM | 220,000 tested, 0.41% active | PPC-1 cells + TRAIL, ATPLite viability luminescence;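 active = cell killing above 50% in the first pass at 4 µM, then a duplicate retest at 5 µM averaging 50% or more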;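 note: plate controls were cells with TRAIL plus DMSO for no effect and medium-only wells lacking cells for full effect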
# FLuc inhib CS: firefly luciferase enzyme inhibitors, primary screen, artefact control for luciferase-based inhibitor screens, biochemical, luminescence, ATPLite | Luciferin 4-monooxygenase (Photinus pyralis), P08659 | 10 min | inhibition, % at 10 µM | 200,000 tested, 1.5% active;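 active = inhibition above about 50% when tested at 10 µM, limit read from the data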
# Numbers without * were called inactive; x = no result shown.
SMILES,TRAIL sens C8,APP 5'UTR act,NF-kB expr up,FLuc act counter,PPC-1+TRAIL kill,FLuc inhib CS
COc1ccc2nc(N3C(=O)CNC3=S)sc2c1,49.8*,x,x,x,34.7,x
CN(C)c1ccc(-c2nc3cc(N)ccc3o2)cc1,82.9*,x,x,x,x,x
COc1ccc(-c2nnc(N)s2)cc1,11.9,9.3,1.83,0.7,22.7,26.4
COc1ccc(NC(=S)c2ccccc2)cc1,11.0,21.9,2.19,0.7,22.6,26.5
C[C@@H]1CN([C@@H](C)CO)C(=O)c2cc(Br)cnc2O[C@H]1CN(C)C(=O)Cc1cccnc1,-20.9,x,x,x,x,x
O=C(O)c1ccccc1N/N=C\c1ccnc2ccccc12,64.9*,12.3,2.43,0.1,44.3,89.4*
O=C(Nc1ccc(N2CCCCC2)cc1)c1ccc2c(c1)OCCO2,35.7,135.3*,3.82*,0.4,37.6,64.8*
CC(=O)c1cccc(NC(=S)NC(=O)c2cccc(Cl)c2)c1,10.1,59.6,2.06,0.9,-6.8,6.6
O=C(COc1ccc(Br)cc1Cl)NC(=S)Nc1ccccn1,22.3,x,x,x,x,x
CCc1c(C)[nH]c2c(C)cccc2c1=O,52.0*,-13.6,0.93,1,3.4,-0.5
FC(F)(F)Oc1ccccc1C(c1nnnn1-c1ccc2c(c1)OCCO2)N1CCN(C/C=C/c2ccccc2)CC1 (centres undefined),-15.2,x,x,x,x,x
COn1c(-c2ccccc2)nc2ccc(Cl)cc21,0.2,x,1.96,0.8,-0.3,20.5
COC(=O)C(Sc1ccc(Cl)cc1)C1SC(=S)N(Cc2ccccc2)C1=O (centres undefined),26.1,x,x,x,x,x
O=C1c2ccc([N+](=O)[O-])cc2NC(c2ccco2)N1/N=C/c1ccco1 (centres undefined),8.4,x,x,x,10.1,x
O=C(N/N=C/c1ccc(OC(F)F)cc1)C1=COCCO1,29.4,85.8,2.47,0.3,30.8,67.5*
O=c1c(C=NCc2cccnc2)c(C(F)(F)F)[nH]n1-c1nc2ccccc2s1,44.9,95.0,1.48,0.3,x,73.8*
CC[C@H](C)[C@@H]1OC(=O)[C@@H](C)[C@@H](CC)NC(=O)[C@H](C)N(C)C(=O)C(C)(C)C(=O)C(C)NC(=O)[C@H](Cc2ccccc2)N(C)C(=O)[C@H](C(C)C)N(C)C(=O)CNC(=O)[C@H](CC(C)C)N(C)C(=O)CNC1=O (some centres undefined),59.6*,x,x,x,x,x
CCCN1C=CC(=C2C(=O)c3ccccc3C2=O)C=C1,91.3*,-81.0,0.27,0,26.0,97.1*
CC(C)c1ccccc1NC(=O)Nc1nnc([C@H]2C[C@H](O)[C@@H](CO)O2)s1,6.2,x,x,x,x,x
CCC(CC)C(=O)N(C)c1c(C)nc2c(OCCOc3ccc(F)cc3)cccn12,-4.9,x,x,x,x,x
O=c1c(O)c(-c2cccs2)oc2ccccc12,-0.8,1.4,1.08,1.1,12.4,-5.1
COc1cc(NC(=O)CSc2ncnc3c2cnn3Cc2ccccc2)cc(OC)c1,-23.5,2.5,1.08,1.1,2.5,-7.6
COc1ccc(C#Cc2cccc(-c3nc(C(=O)NCc4ccc(Oc5ccccc5)cc4)cc4c3[C@@H](CCO)N(S(=O)C(C)(C)C)C4)c2)cc1OC (some centres undefined),5.8,x,x,x,x,x
CCOc1cc(CNC2CCCC2)ccc1OCc1ccccc1Cl,30.6,-25.7,1.05,1.1,19.7,-5.4
CCc1c(C)c(C#N)c2nc3ccccc3n2c1-n1nc(C)cc1C,-4.1,20.1,1.16,1,15.1,-4.1
SMILES,TRAIL sens C8,APP 5'UTR act,NF-kB expr up,FLuc act counter,PPC-1+TRAIL kill,FLuc inhib CS
O=C(Nc1nc(-c2ccccc2)cs1)c1ccc(N2CCOCC2)c([N+](=O)[O-])c1,83.4*,-7.7,0.36,1,41.5,-4.9
O=C(Nc1ccc2c(c1)OCCO2)c1ccccc1,50.6*,x,x,x,x,x
Cc1ccc(/C(N)=N/OC(=O)c2ccc3ccccc3c2)cc1,90.3*,x,x,x,x,x
O=C(Nc1nnc(-c2ccco2)s1)c1ccccc1,29.1,161.2*,4.17*,0.5,12.9,48.5
Cc1ccc(-c2nc3cc(N)ccc3o2)cc1Br,23.7,x,x,x,x,x
O=C(Nc1ccccn1)c1ccc(-c2ccccc2)cc1,82.1*,x,x,x,x,x
Cc1ccc(CNC(=O)CN2C(=O)C3(OCCCO3)c3ccccc32)cc1,9.4,5.8,0.81,1,17.5,-3.2
CCOC(=O)c1c(C)oc(=O)c(CC)c1O,-0.4,x,x,x,x,x
CCOC(=O)CNC(=O)CSc1nnc(NC(=O)c2ccccc2Cl)s1,44.3,17.7,1.5,0.3,39.6,68.6*
O=[N+]([O-])c1ccccc1OCc1nc(-c2cccs2)no1,3.8,185.1*,7.56*,0.7,17.6,32.3
CC(C)c1cc(Cn2c3ccccc3c(=O)n2C(C)Cn2cc(-c3ccccc3)nn2)on1 (centres undefined),5.5,x,x,x,x,x
NNC(=O)c1cccc(COc2ccccc2Br)c1,10.0,173.1*,2.53,0.6,-4.1,36.7
Cc1cccc(-c2noc(-c3csc([C@@H]4C[C@H](O)[C@@H](CO)O4)n3)n2)c1,51.1*,x,x,x,x,x
COc1cccc(C(=O)O/N=C2\CCS(=O)(=O)c3sccc32)c1,5.3,-13.7,1.48,0.4,0.7,59.5*
COc1ccc(-c2nc3nc(C)cc(C)n3n2)cc1,36.9,x,1.46,0.4,37.0,58.9*
O=C(CSc1ccccc1)Nc1ccc2c(c1)OCCO2,39.7,x,x,x,x,x
O=C(Nc1cccnc1)c1ccc(Cl)c(S(=O)(=O)N2CCCCC2)c1,6.6,x,x,x,x,x
CCc1ccc(C(=O)Nc2nc(C)cs2)s1,36.2,x,x,x,x,x
CC(=O)c1cccc(-c2ccnc3c2CC(C(=O)Nc2cccc(NS(C)(=O)=O)c2)O3)c1 (centres undefined),76.5*,x,x,x,x,x
Cc1csc(NC(=O)c2ccco2)n1,-8.9,3.1,1.49,1,-6.9,-3.8
O=C1NC[C@H](CCCCN2CCN(CC3CCCCC3)C(=O)C2=O)N(CC2CCCCC2)C1=O,-6.3,x,x,x,x,x
COc1ccc(NC(=O)c2ccc(-c3ccc(OC)cc3)s2)cc1,-4.5,38.9,1.17,1,11.5,-4.4
COc1c(/C=N/NC(=O)c2ccccc2O)c(CCN(C)C(C)=O)cc2c1OCO2,-1.4,18.8,1.06,0.2,18.4,84.6*
O=C(COc1ccc(/C=N/NC(=O)c2cc3ccccc3o2)cc1Cl)Nc1ccccc1,92.6*,31.6,1.04,1,24.7,0.6
CN1C=CC(=C[N+](=O)[O-])N(C)C1=O,7.6,x,x,x,x,x
COC(=O)C[C@@H]1C=C[C@H](NC(=O)c2ccccc2)[C@@H](CO)O1,2.0,x,x,x,x,x
